From ChEMBL document CHEMBL1806474, “Diversity oriented design of various hydrazides and their in vitro evaluation against Mycobacterium tuberculosis H37Rv strains” (2011) come the findings set out here.

Type in all cases: functional
The subject of assay [1] is Mycobacterium tuberculosis. As to the kind of experiment: Antimycobacterial activity against Mycobacterium tuberculosis H37Rv ATCC 27294 after 5 to 8 days by microplate alamar blue assay. (Resazurin is reduced to fluorescent resorufin, in cell work by metabolically active cells.)
For assay [2], the system named is Mycobacterium tuberculosis. Kind of assay: Growth inhibition of Mycobacterium tuberculosis H37Rv ATCC 27294 after 5 to 8 days by microplate alamar blue assay.
In assay [3] the test system is Mycobacterium tuberculosis. Kind of assay: Antimycobacterial activity against Mycobacterium tuberculosis. In short, it runs like this: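 Radiometric BACTEC 460 assay in 7H12 broth (BACTEC-12B, 4 mL) with M. tuberculosis H37Rv ATCC 27294. Inoculum came from 7H9/glycerol/0.05% Tween 80 cultures at OD550 0.45–0.55, diluted to reach GI 999 in five days. Compounds were from 1 mg/mL DMSO stocks, with DMSO controls. GI was read daily at 37 °C, 5–8 days. % inhibition = [1 − (GI test/GI control)] × 100. MIC was set against a 1:100 diluted control.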

[4] abbreviates: Mycobacterium tuberculosis, H37Rv ATCC 27294.

Values after ≈ are worked out from the molar mass of the structure shown.

In turn, `O=C1Nc2ccccc2C(=O)/C1=N/Nc1ccccc1` came in with an MIC99 in assay [1] (setting [4]) of under 6.25 µg/mL. For the same compound, in assay [2], the “growth inhibition (GI)” value was 97%. In the case of `O=C1Nc2cc([N+](=O)[O-])ccc2C(=O)/C1=N/Nc1ccc(Br)cc1`, in assay [1] (setting [4]), the MIC99 was under 6.25 µg/mL. In addition, the “growth inhibition (GI)” value in assay [2] worked out at 100%. The corresponding values for `O=C1Nc2cc([N+](=O)[O-])ccc2C(=O)/C1=N/Nc1ccccc1-c1ccccc1` are under 6.25 µg/mL and 100%. The corresponding values for `Cc1c(Cl)cccc1N/N=C1\C(=O)Nc2cc([N+](=O)[O-])ccc2C1=O` are under 6.25 µg/mL and 98%. The corresponding values for `O=C1Nc2ccc(Cl)cc2C(=O)/C1=N/Nc1ccc(Cl)cc1` are under 6.25 µg/mL and 98%. `Cc1cccc(N/N=C2\C(=O)Nc3c(cccc3[N+](=O)[O-])C2=O)c1` registered an MIC99 in assay [1] (setting [4]) of under 6.25 µg/mL. In addition, in assay [2], the “growth inhibition (GI)” value is recorded as 95%. The corresponding values for `CN1C(=O)/C(=N\Nc2ccccc2[N+](=O)[O-])C(=O)c2ccccc21` are under 6.25 µg/mL and 94%. The corresponding values for `O=C1Nc2c(ccc(Cl)c2Cl)C(=O)/C1=N/Nc1ccc([N+](=O)[O-])cc1` are under 6.25 µg/mL and 89%.

For `O=C1Nc2c(ccc(Cl)c2Cl)C(=O)/C1=N/Nc1ccccc1`, in assay [1] (setting [4]), the MIC99 was under 6.25 µg/mL. Also, the “growth inhibition (GI)” value in assay [2] was 85%. Consider `O=C1Nc2c(cccc2[N+](=O)[O-])C(=O)/C1=N/Nc1cccc(Cl)c1`, for which the MIC99 in assay [1] (setting [4]) is under 6.25 µg/mL. The “growth inhibition (GI)” value in assay [2] came to 82%. In turn, `O=C1Nc2c(cccc2[N+](=O)[O-])C(=O)/C1=N/Nc1ccccc1[N+](=O)[O-]` gave an MIC99 in assay [1] (setting [4]) of under 6.25 µg/mL. In assay [2], the “growth inhibition (GI)” value stood at 80%. With `O=C1Nc2c(cccc2[N+](=O)[O-])C(=O)/C1=N/Nc1ccc(Cl)c(Cl)c1`, in assay [1] (setting [4]), the MIC99 is under 6.25 µg/mL. For the same compound, in assay [2], the “growth inhibition (GI)” value was determined as 79%. The corresponding values for `Cc1cccc(N/N=C2\C(=O)Nc3cc(Cl)ccc3C2=O)c1` are under 6.25 µg/mL and 70%.

`O=C1Nc2cc([N+](=O)[O-])ccc2C(=O)/C1=N/Nc1ccc(Cl)c(F)c1` had an MIC99 in assay [1] (setting [4]) of under 6.25 µg/mL. Also, in assay [2], the “growth inhibition (GI)” value amounted to 70%. Compound `O=C1Nc2ccc(Cl)cc2C(=O)/C1=N/Nc1ccccc1[N+](=O)[O-]` displayed an MIC99 in assay [1] (setting [4]) of under 6.25 µg/mL. Moreover, the “growth inhibition (GI)” value in assay [2] was found to be 64%.

Regarding `O=C1Nc2c(cccc2[N+](=O)[O-])C(=O)/C1=N/Nc1ccc(Cl)cc1`, the MIC99 in assay [1] (setting [4]) was under 6.25 µg/mL. For the same compound, in assay [2], the “growth inhibition (GI)” value is given as 61%. The corresponding values for `O=C1Nc2c(cccc2[N+](=O)[O-])C(=O)/C1=N/Nc1cccc([N+](=O)[O-])c1` are under 6.25 µg/mL and 60%. Consider `O=C1Oc2ccc3ccccc3c2C(=O)/C1=N/Nc1ccc([N+](=O)[O-])cc1`, for which, in assay [1] (setting [4]), the MIC99 is under 6.25 µg/mL. The “growth inhibition (GI)” value in assay [2] is on record as 94%. The corresponding values for `O=C1Oc2ccc3ccccc3c2C(=O)/C1=N/Nc1ccc(Cl)cc1` are under 6.25 µg/mL and 88%.

Regarding `Cc1cccc(N/N=C2\C(=O)Oc3ccc4ccccc4c3C2=O)c1C`, in assay [1] (setting [4]), the MIC99 is under 6.25 µg/mL. Also, the “growth inhibition (GI)” value in assay [2] amounted to 64%. As to `O=C1Oc2ccc3ccccc3c2C(=O)/C1=N/Nc1ccccc1`, the MIC99 in assay [1] (setting [4]) was under 6.25 µg/mL. Also, the “growth inhibition (GI)” value in assay [2] came out at 62%. The corresponding values for `Cc1cc(C)cc(N/N=C2\C(=O)Oc3ccc4ccccc4c3C2=O)c1` are under 6.25 µg/mL and 58%. On to `COc1ccc(N/N=C2\C(=O)Oc3ccc4ccccc4c3C2=O)cc1`, for which the MIC99 in assay [1] (setting [4]) is under 6.25 µg/mL. For the same compound, the “growth inhibition (GI)” value in assay [2] is listed as 55%.

In the case of `O=C1Oc2ccc(-c3ccccc3)cc2C(=O)/C1=N/Nc1ccccc1[N+](=O)[O-]`, the MIC99 in assay [1] (setting [4]) is under 6.25 µg/mL. In addition, the “growth inhibition (GI)” value in assay [2] turned out to be 25%. The corresponding values for `Cc1cccc(N/N=C2\C(=O)Oc3ccc(-c4ccccc4)cc3C2=O)c1` are under 6.25 µg/mL and 23%. The compound `O=C1Oc2ccc(-c3ccccc3)cc2C(=O)/C1=N/Nc1c(Cl)cccc1Cl` had an MIC99 in assay [1] (setting [4]) of under 6.25 µg/mL. Moreover, the “growth inhibition (GI)” value in assay [2] was 23%.

On to `O=C1Oc2ccc(-c3ccccc3)cc2C(=O)/C1=N/Nc1cccc(F)c1Cl`, for which, in assay [1] (setting [4]), the MIC99 is under 6.25 µg/mL. Moreover, in assay [2], the “growth inhibition (GI)” value is 19%. The corresponding values for `O=C1Oc2ccc(-c3ccccc3)cc2C(=O)/C1=N/Nc1ccc(F)cc1` are under 6.25 µg/mL and 18%. `Cc1ccccc1N/N=C1\C(=O)Oc2ccc(-c3ccccc3)cc2C1=O` returned an MIC99 in assay [1] (setting [4]) of under 6.25 µg/mL. Also, the “growth inhibition (GI)” value in assay [2] is reported as 17%. The corresponding values for `CC(=O)c1c(C)[nH]c(C(=O)N/N=C/c2ccc(C)cc2)c1C` are under 6.25 µg/mL and 92%. The corresponding values for `CC(=O)c1c(C)[nH]c(C(=O)N/N=C/c2ccc([N+](=O)[O-])cc2)c1C` are under 6.25 µg/mL and 32%. The corresponding values for `CC(=O)c1c(C)[nH]c(C(=O)N/N=C/c2cccc(Cl)c2)c1C` are under 6.25 µg/mL and 29%.

As to `CC(=O)c1c(C)[nH]c(C(=O)N/N=C/c2cccc([N+](=O)[O-])c2)c1C`, in assay [1] (setting [4]), the MIC99 was under 6.25 µg/mL. Moreover, the “growth inhibition (GI)” value in assay [2] is recorded as 18%. The corresponding values for `CC(=O)c1c(C)[nH]c(C(=O)N/N=C/c2ccc(N(C)C)cc2)c1C` are under 6.25 µg/mL and 18%. The compound `CCCc1cc(=O)oc2c3c(c4c(c12)OC(C)(C)C=C4)O[C@H](C)[C@@H](C)[C@@H]3O` [CALANOLIDE A] showed a minimum inhibitory concentration (MIC) in assay [3] of 3.13 µg/mL (≈ 8.45 µM).

As to `CO[C@H]1/C=C/O[C@@]2(C)Oc3c(C)c(O)c4c(O)c(c(/C=N/N5CCN(C)CC5)c(O)c4c3C2=O)NC(=O)/C(C)=C\C=C\[C@H](C)[C@H](O)[C@@H](C)[C@@H](O)[C@@H](C)[C@H](OC(C)=O)[C@@H]1C` [RIFAMPIN], the MIC97 in assay [1] was 0.015 µg/mL (≈ 0.0182 µM). In assay [1] (setting [4]), this compound registered an MIC95 of 0.25 µg/mL (≈ 0.304 µM).

For orientation: MIC99 means the lowest concentration that inhibits either 99% of growth or 99% of the strains tested, depending on the study. A high value points to lower susceptibility. As a reminder, the MIC is the least concentration at which growth counts as inhibited. Read a high MIC as a less susceptible organism.
